Source: ChEMBL document CHEMBL4680077, “Differentiation of skeletal osteogenic progenitor cells to osteoblasts with 3,4-diarylbenzopyran based amide derivatives: Novel osteogenic agents” (Eur J Med Chem, 2016)
Calls of active or inactive are those of the source. The rule behind the calls is not given here.

What was measured:
[1] = Acute toxicity in Swiss albino mouse assessed as triglycerides level at 1000 mg/kg, po measured after 7 days (reference value: 58.51 +/- 10.82 mg/dL); format: organism-based; settings: in vivo, 168 h, time 7 day
Calvarial osteoblast [2] = experiment: Induction of osteoblast differentiation in mouse calvarial osteoblast assessed as increase in mineralization nodules at 1 pM incubated for 15 days by alizarin-red S dye based colorimetric analysis; format: functional, cell-based; settings: time 15.0 day
How it was run: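 Calvarial osteoblasts were seeded at 2×10³ cells/well in differentiation medium (10 mM β-glycerophosphate, ascorbic acid) and cultured ± 1 pM with medium changed every 48 h. Cells were fixed in 4% formaldehyde and stained with 40 mM alizarin red S. Dye was extracted in 10% acetic acid at 85 °C, neutralized with ammonium hydroxide and read at 405 nm. n = 3.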

[3] = Half life in Sprague-Dawley rat at 1 mg/kg, iv measured upto 24 hrs by LC-MS/MS analysis; format: ADME, organism-based; settings: in vivo
[4] = Acute toxicity in Swiss albino mouse assessed as triglycerides level at 300 mg/kg, po measured after 7 days (reference value: 58.51 +/- 10.82 mg/dL); format: organism-based; settings: in vivo, 168 h, time 7 day
[5] = Acute toxicity in Swiss albino mouse assessed as neutrophil count at 300 mg/kg, po measured after 7 days (reference value: 41.50 +/- 4.08 %); format: organism-based; settings: in vivo, 168 h, time 7 day
[6] = Acute toxicity in Swiss albino mouse assessed as absolute spleen weight at 300 mg/kg, po measured after 7 days (reference value: 0.17 +/- 0.03 g); format: organism-based; settings: in vivo, 168 h, time 7 day
[7] = Acute toxicity in Swiss albino mouse assessed as RBC count at 300 mg/kg, po measured after 7 days (Rvb =6.0 +/- 0.28 million/mm3); format: organism-based; settings: in vivo, 168 h, time 7 day
Calvarial osteoblast [8] = experiment: Induction of osteoblast differentiation in mouse calvarial osteoblast assessed as increase in ALP activity using PNPP as substrate at 0.000001 to 1 uM incubated activity for 48 hrs by spectrophotometric analysis relative to control; format: functional, cell-based; settings: dose lower 1e-06 µM, dose upper 1.0 µM
[9] = Acute toxicity in Swiss albino mouse assessed as relative brain weight at 50 mg/kg, po measured after 7 days (reference value: 1.63 +/- 0.13 %); format: organism-based; settings: in vivo, 168 h, time 7 day
[10] = Acute toxicity in Swiss albino mouse assessed as relative liver weight at 300 mg/kg, po measured after 7 days (reference value: 6.81 +/- 2.14 %); format: organism-based; settings: in vivo, 168 h, time 7 day
[11] = Acute toxicity in Swiss albino mouse assessed as relative uterus weight at 300 mg/kg, po measured after 7 days (reference value: 1.63 +/- 0.71 %); format: organism-based; settings: in vivo, 168 h, time 7 day
[12] = Tmax in Sprague-Dawley rat at 1 mg/kg, po measured upto 24 hrs by LC-MS/MS analysis; format: ADME, organism-based; settings: in vivo
How it was run: (§1)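 Female Sprague-Dawley rats (n = 4), fasted overnight 12–14 h, dosed orally at 1 mg kg-1 as a 0.25% CMC suspension and fed 3 h post-dose. Retro-orbital blood was taken from 0.25 to 24 h. Plasma was hexane-extracted and assayed by LC-MS/MS. Cmax and Tmax were read from the data; other parameters came from non-compartmental analysis. Mean ± S.D.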

[13] = Acute toxicity in Swiss albino mouse assessed as tissue protein level at 5 mg/kg, po measured after 7 days (reference value: 0.029 +/- 0.004 mg/ml); format: organism-based; settings: in vivo, 168 h, time 7 day
[14] = Clearance in Sprague-Dawley rat at 1 mg/kg, po measured upto 24 hrs by LC-MS/MS analysis; format: ADME, organism-based; settings: in vivo; how it was run: as §1
[15] = Acute toxicity in Swiss albino mouse assessed as absolute lung weight at 50 mg/kg, po measured after 7 days (reference value: 0.16 +/- 0.01 g); format: organism-based; settings: in vivo, 168 h, time 7 day
[16] = Acute toxicity in Swiss albino mouse assessed as absolute spleen weight at 5 mg/kg, po measured after 7 days (reference value: 0.17 +/- 0.03 g); format: organism-based; settings: in vivo, 168 h, time 7 day
[17] = Acute toxicity in Swiss albino mouse assessed as relative liver weight at 5 mg/kg, po measured after 7 days (reference value: 6.81 +/- 2.14 %); format: organism-based; settings: in vivo, 168 h, time 7 day
[18] = Acute toxicity in Swiss albino mouse assessed as triglycerides level at 50 mg/kg, po measured after 7 days (reference value: 58.51 +/- 10.82 mg/dL); format: organism-based; settings: in vivo, 168 h, time 7 day
[19] = Acute toxicity in Swiss albino mouse assessed as absolute heart weight at 5 mg/kg, po measured after 7 days (reference value: 0.12 g); format: organism-based; settings: in vivo, 168 h, time 7 day
[20] = Acute toxicity in Swiss albino mouse assessed as tissue protein level at 300 mg/kg, po measured after 7 days (reference value: 0.029 +/- 0.004 mg/ml); format: organism-based; settings: in vivo, 168 h, time 7 day
[21] = Acute toxicity in Swiss albino mouse assessed as absolute brain weight at 1000 mg/kg, po measured after 7 days (reference value: 0.37 +/- 0.02 g); format: organism-based; settings: in vivo, 168 h, time 7 day
[22] = Acute toxicity in Swiss albino mouse assessed as basophil count at 300 mg/kg, po measured after 7 days (reference value: 1.50 +/- 0.29 %); format: organism-based; settings: in vivo, 168 h, time 7 day
Mus musculus = experiment: In vivo osteogenic activity in ovariectomized BALB/c mouse assessed as decrease in trabecular spacing at 1 to 10 mg/kg, po via gavage administered for 1 month by microCT imaging analysis; format: functional, organism-based; settings: dose 1-10 mg/kg, time 1.0 months
How it was run: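 Ovariectomized female balb/c mice, 8 weeks old, 10 per group, received 1.0 or 10.0 mg kg-1 once daily by oral gavage (gum acacia vehicle) for 4 weeks, alongside sham and Ovx vehicle groups. Femurs were scanned by microCT. BV/TV, Tb.N and Tb.Sp were derived by the mean intercept length method. Mean ± SE.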

[23] = Acute toxicity in Swiss albino mouse assessed as monocyte count at 300 mg/kg, po measured after 7 days (reference value: 12.58 +/- 2.86 %); format: organism-based; settings: in vivo, 168 h, time 7 day
[24] = Acute toxicity in Swiss albino mouse assessed as creatinine level at 50 mg/kg, po measured after 7 days (reference value: 0.97 +/- 0.07 mg/dL); format: organism-based; settings: in vivo, 168 h, time 7 day
[25] = Acute toxicity in Swiss albino mouse assessed as relative heart weight at 1000 mg/kg, po measured after 7 days (reference value: 0.51 +/- 0.02 %); format: organism-based; settings: in vivo, 168 h, time 7 day
Calvarial osteoblast [26] = experiment: Induction of osteoblast differentiation in mouse calvarial osteoblast assessed as increase in ERbeta expression at 1 pM incubated for 48 hrs by Western blot analysis; format: functional, cell-based
How it was run: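 Calvarial osteoblasts at 60–70% confluence were treated ± compound for 48 h, with 100 pM E2 as positive control. Lysates (30 µg protein) were resolved on 10% SDS-PAGE, transferred to PVDF and probed for ER-α and ER-β with HRP secondaries and ECL detection. Bands were quantified by densitometry normalized to β-actin.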

[27] = Acute toxicity in Swiss albino mouse assessed as absolute kidney weight at 300 mg/kg, po measured after 7 days (reference value: 0.29 +/- 0.02 g); format: organism-based; settings: in vivo, 168 h, time 7 day
[28] = Acute toxicity in Swiss albino mouse assessed as absolute heart weight at 50 mg/kg, po measured after 7 days (reference value: 0.12 g); format: organism-based; settings: in vivo, 168 h, time 7 day
[29] = Acute toxicity in Swiss albino mouse assessed as relative kidney weight at 50 mg/kg, po measured after 7 days (reference value: 1.25 +/- 0.08 %); format: organism-based; settings: in vivo, 168 h, time 7 day

CCCCN(C)C(=O)CCCCOc1ccc([C@H]2c3ccc(OC)cc3OC(C)(C)[C@@H]2c2ccccc2)cc1
Activity [1]: 92.31 mg/dL
Activity (Calvarial osteoblast [2]): Active
half-life [3]: 3.52 h
Activity [4]: 57.55 mg/dL
Activity [5]: 41.54%
Activity [6]: 0.13 g
Activity [7]: 7.31 million/mm3
Activity (Calvarial osteoblast [8]): Active
Activity [9]: 1.54%
Activity [10]: 4.84%
Activity [11]: 1.23%
Tmax [12]: 1.5 h
Activity [13]: 0.035 mg/mL
CL [14]: 18.3 mL/min/kg
Activity [15]: 0.2 g
Activity [16]: 0.11 g
Activity [17]: 4.84%
Activity [18]: 83.78 mg/dL
Activity [19]: 0.12 g
Activity [20]: 0.034 mg/mL
Activity [21]: 0.33 g
Activity [22]: 1.25%
Activity (Mus musculus): Active
Activity [23]: 8.99%
Activity [24]: 0.8 mg/dL
Activity [25]: 0.57%
Activity (Calvarial osteoblast [26]): Active
Activity [27]: 0.27 g
Activity [28]: 0.12 g
Activity [29]: 1.09%
